Data reported in article PMC9529790 (Nature chemical biology, 2022).
Values belong to the molecule of their own block, whether it stands above or below them.

Key:
[1] = test system: parental and 5-FU-resistant SW480 cell lines; test: Spheroid growth of parental and 5-FU-resistant SW480 lines; format: cell-based, human; settings: spheroids
Outline: (§1)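 SW480 cells were seeded on solidified Matrigel in RPMI-1640 spheroid medium containing 20 ng/mL EGF, 20 ng/mL FGF, heparin, N-2 supplement and penicillin/streptomycin. Seeding was 1,000 cells/well (96-well) or 5,000 cells/well (24-well). Test compound was added in medium and cultures were grown 7 days at 37 °C with 5% CO2. Spheroids were imaged by phase contrast (some stained with crystal violet), and small objects excluded before area analysis.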

[2] = target: T1, ALDH1B1 (Homo sapiens, UniProt P30837); test: ALDEFLUOR assay, ALDH1B1 transiently expressed in ALDH1A3-/- A375 cells; format: cell-based; settings: flow cytometry
T1 sequence (P30837 18-517): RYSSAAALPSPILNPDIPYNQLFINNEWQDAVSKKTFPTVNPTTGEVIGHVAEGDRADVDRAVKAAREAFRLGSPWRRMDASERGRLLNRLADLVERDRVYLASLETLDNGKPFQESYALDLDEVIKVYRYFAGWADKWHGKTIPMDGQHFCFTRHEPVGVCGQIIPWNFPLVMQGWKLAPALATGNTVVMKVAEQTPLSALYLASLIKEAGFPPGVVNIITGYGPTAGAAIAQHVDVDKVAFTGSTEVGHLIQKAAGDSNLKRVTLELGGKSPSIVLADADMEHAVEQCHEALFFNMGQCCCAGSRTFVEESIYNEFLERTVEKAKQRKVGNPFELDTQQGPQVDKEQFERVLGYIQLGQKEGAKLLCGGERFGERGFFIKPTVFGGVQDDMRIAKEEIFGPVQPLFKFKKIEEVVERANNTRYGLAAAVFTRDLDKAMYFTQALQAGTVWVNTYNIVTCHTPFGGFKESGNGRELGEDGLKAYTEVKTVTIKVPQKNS
Outline: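 ALDH1A3-knockout A375 cells were grown 24 h, then transfected with empty pCMV6, pCMV6-GFP (to estimate transfection efficiency) or pCMV6-ALDH1B1. Medium was changed at 24 h and cells grown another 24 h. Trypsinized cells in ALDEFLUOR buffer were exposed to test compound for 15 min at 37 °C with 5% CO2, then to ALDEFLUOR reagent for 30 min. Live single cells (DAPI gating) were analysed by flow cytometry; read-out is % of cells outside the negative-control gate (ALDEFLUOR vs SSC-A).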

[3] = target: T2, endogenous ALDH1B1 in live SW480 cells (Homo sapiens, UniProt P30837); test: Cellular thermal shift assay; format: binding; settings: 10 µM, 1 hour
T2 sequence (P30837 18-517): T1 sequence (P30837 18-517)
Outline: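 SW480 cells were grown in 15-cm dishes, trypsinized at about 80% confluence, and kept live in the incubator for 1 h. Cells were then pelleted at 480 x g for 5 min, washed with PBS and resuspended in PBS with protease inhibitors. Total protein per lane was checked on stain-free gels alongside immunoblotting of ALDH1B1.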

[4] = test system: SW480 cells; test: Thermal proteome profiling; format: binding, human; settings: 2 µM, 1 hour; cutoffs ΔTm ≥ 1.5 °C and P < 0.05
[5] = test system: colorectal tumor PDO lines; test: Patient-derived organoid viability; format: cell-based, human; settings: seven days treatment; CTO1-CTO4
Outline: (§2)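 Organoids (wild-type colon or colorectal tumour) were dissociated with TrypLE plus 10 µM Y-27632. They were plated as 10-µL BME-2 domes at 1,000 cells/µL in WENR medium with 10 µM Y-27632 and 2.5 µM CHIR99021, and grown 3–5 days. Test compound at varying concentrations in WENR was then given for 7 days. Viability was read as resazurin metabolism with 10% Alamar Blue: 4 h for tumour PDOs, 6 h for wild-type PDOs, at 37 °C in the dark.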

[6] = test system: wild-type colon PDOs; test: Patient-derived organoid viability; format: cell-based, human; settings: seven days treatment; compared with tumor PDOs
Outline: as §2

[7] = test system: ALDH1B1 variants (E124G/N457G and V173I/N457G); test: Inhibitor resistance of ALDH1B1 mutants; format: biochemical, human
Outline: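 A375 ALDH1A3-knockout cells were transfected (3:1 DNA:FuGENE HD) with wild-type or mutant pCMV6-ALDH1B1 and grown 48 h. Cells in ALDEFLUOR buffer received ALDEFLUOR reagent. Within 10 s, aliquots were moved to tubes holding DMSO, DEAB (1.5 mM stock in EtOH) or test compound (100 µM or 10 µM stocks in DMSO). Tubes were incubated 30 min at 37 °C, cells pelleted, and analysed by flow cytometry.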

[8] = test system: E124G/N457G mutant-expressing cells; format: cell-based, human
Outline: as §1

[9] = target: T3, ALDH1B1 (aldehyde dehydrogenase 1B1), human recombinant, mitochondria-targeting sequence removed (human), P30837; test: crystal structure; settings: remark: other sources report otherwise
T3 chain: T1 sequence (P30837 18-517)

Molecule: CCN(CC)c1ccc(C=O)cc1 [DEAB, N,N-diethylaminobenzaldehyde]
- cellular ALDH1B1 activity (ALDEFLUOR signal) [2]: abrogated

B1: ALDH1B1 (aldehyde dehydrogenase 1B1), human recombinant, mitochondria-targeting sequence removed, P30837 18-517 (enzyme)
chain: T1 sequence (P30837 18-517)
- stoichiometry N [9]: 4

More lines, main results first:

- loss of sensitivity of 5-FU-resistant SW480 line versus parental line [1]: approximately 20 fold
Molecule: O=c1[nH]cc(F)c(=O)[nH]1 [5-FU]

- thermal stabilization of ALDH1B1 [3]: stabilizes endogenous ALDH1B1
- inhibitor sensitivity of ALDH1B1 variants [7]: markedly reduced inhibitor sensitivity
Molecule: COc1cc(Cl)ccc1C1=CN(c2ccc(-c3ccccc3OC)cc2)C2=NCCCN12.O=CO [IGUANA-1]
- inhibitor-dependent change in thermal stability (ΔTm), proteome-wide [4]: largest inhibitor-dependent increase in thermal stability
- growth of colorectal adenocarcinoma PDOs [5]: inhibit the growth of each line
- sensitivity of wild-type colon PDOs [6]: less sensitive
- resistance of mutant-expressing spheroid cultures versus wild-type ALDH1B1 [8]: more resistant
